Assay results as given in ChEMBL document CHEMBL4382270, “Total Synthesis and Biological Evaluation of Sericetin for Protection against Cisplatin-Induced Acute Kidney Injury” (J Nat Prod, 2018).
Calls of active or inactive are those of the source. No cut-off for these calls is given here.

Key:
NRK-52E [1] = test: Protection against cisplatin-induced cytotoxicity in rat NRK-52E cells assessed as increase in cell viability at 20 uM after 24 hrs by MTT assay; format: functional, cell-based
Procedure, shortened: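 NRK52E cells given test agent at 20 μM for 24 h, with or without cisplatin 30 μM. Vehicle is DMSO at 0.2% final. Viability read by MTT. Mean ± SEM, N = 3.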

[2] = Renal toxicity in Sprague-Dawley rat assessed as change in serum BUN levels at 1 mg/kg administered once daily for 6 days; format: organism-based; settings: in vivo, 144 h
Procedure, shortened: (§1)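 Male Sprague-Dawley rats (200 ± 10 g) given test agent alone at 1 mg/kg in 5% DMSO/0.9% saline, once and then daily for 5 further days. Killed on day 7. Serum BUN and creatinine measured by clinical chemistry, and kidneys examined by H&E histology.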

Rattus norvegicus [3] = test: Protection against cisplatin-induced […] in Sprague-Dawley rat assessed as reduction in cleaved caspase-3 level in kidneys at 1 mg/kg pretreated for 24 hrs followed by cisplatin challenge and subsequent qd dosing for 5 days measured 7 days post cisplatin challenge by Western blot analysis; format: functional, organism-based
Procedure, shortened: (§2)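 Male Sprague-Dawley rats (200 ± 10 g) received a single ip cisplatin dose of 6 mg/kg in saline. Test agent 1 mg/kg in 5% DMSO/0.9% saline given once 24 h before cisplatin, then daily for 5 days. Sacrifice on day 7. Read-outs: serum BUN and creatinine by clinical chemistry, kidney H&E histology, and cleaved caspase-3 by Western blot of kidney homogenate. N = 6/group.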

NRK-52E [4] = test: Cytotoxicity against rat NRK-52E cells assessed as effect on cell viability at 1 to 50 uM after 24 hrs by MTT assay; format: cell-based
Procedure, shortened: (§3)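 NRK-52E rat renal tubular epithelial cells (ATCC) exposed to test agent at 0, 1, 10 or 50 μM for 24 h, with or without cisplatin 30 μM (PBS stock). Viability measured by MTT. Mean ± SEM, N = 3.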

NRK-52E [5] = test: Protection against cisplatin-induced cell damage in rat NRK-52E cells assessed as reduction in reactive oxygen species generation at 10 uM after 24 hrs by DCF staining based fluorescence microscopic analysis; format: functional
Procedure, shortened: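 NRK-52E cells co-treated with cisplatin 30 μM and test agent 10 μM for 24 h. ROS stained with CM-H2DCFDA (DCF) and imaged by fluorescence. Percent ROS derived from DCF signal by region-of-interest quantitation. Mean ± SEM, N = 3.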

Rattus norvegicus [6] = test: Protection against cisplatin-induced acute liver injury in Sprague-Dawley rat assessed as restoration of serum creatinine levels at 1 mg/kg pretreated for 24 hrs followed by cisplatin challenge and subsequent qd dosing for 5 days measured 7 days post cisplatin challenge; format: functional, organism-based; settings: in the assay text read “acute kidney injury” for “acute liver injury”; procedure, shortened: as §2
NRK-52E [7] = test: Protection against cisplatin-induced cytotoxicity in rat NRK-52E cells assessed as improvement in morphological changes after 24 hrs by microscopic analysis; format: functional, cell-based
Procedure, shortened: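 Cells (NRK-52E) exposed to test agent at 0, 1, 10 or 50 μM plus cisplatin 30 μM for 24 h. Morphology then examined by light microscopy.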

[8] = Renal toxicity in Sprague-Dawley rat assessed as change in serum creatinine levels at 1 mg/kg administered once daily for 6 days; format: organism-based; settings: in vivo, 144 h; procedure, shortened: as §1
NRK-52E [9] = test: Protection against cisplatin-induced cytotoxicity in rat NRK-52E cells assessed as increase in cell viability after 24 hrs by MTT assay; format: functional, cell-based; procedure, shortened: as §3
NRK-52E [10] = test: Protection against cisplatin-induced apoptosis in rat NRK-52E cells assessed as reduction in cleaved caspase-3 level at 10 uM after 24 hrs by Western blot analysis; format: functional, cell-based
Procedure, shortened: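 NRK-52E cells given cisplatin 30 μM with or without test agent 10 μM for 24 h. Cleaved (active) caspase-3 detected by Western blot and quantified by densitometry. Mean ± SEM, N = 3.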

NRK-52E [11] = test: Protection against cisplatin-induced cell damage in rat NRK-52E cells assessed as reversal of mitochondrial membrane potential loss at 10 uM after 24 hrs by JC1 staining based fluorescence microscopic analysis; format: functional
Procedure, shortened: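 After 24 h of cisplatin 30 μM with or without test agent 10 μM, NRK-52E cells stained with JC-1 and imaged by fluorescence microscopy. Red (aggregate) and green (monomer) signals quantified by ROI. Mean ± SEM, N = 3.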

Rattus norvegicus [12] = test: Protection against cisplatin-induced acute liver injury in Sprague-Dawley rat assessed as restoration of serum BUN levels at 1 mg/kg pretreated for 24 hrs followed by cisplatin challenge and subsequent qd dosing for 5 days measured 7 days post cisplatin challenge; format: functional, organism-based; settings: in the assay text read “acute kidney injury” for “acute liver injury”; procedure, shortened: as §2
Rattus norvegicus [13] = test: Protection against cisplatin-induced […] in Sprague-Dawley rat assessed as reversal of histopathological changes in kidney at 1 mg/kg pretreated for 24 hrs followed by cisplatin challenge and subsequent qd dosing for 5 days measured 7 days post cisplatin challenge by H and E staining based light microscopic analysis; format: functional, organism-based; procedure, shortened: as §2
[14] = Renal toxicity in Sprague-Dawley rat assessed as histopathological changes in kidney at 1 mg/kg administered once daily for 6 days by H and E staining based light microscopic analysis; format: organism-based; settings: in vivo, 144 h; procedure, shortened: as §1

In the case of CC(C)=CCOc1c2c(cc3oc(-c4ccccc4)c(OCc4ccccc4)c(=O)c13)OC(C)(C)C=C2, the Activity (NRK-52E [1]) is reported as “Active”, the Activity [2] is reported as “Non-Toxic” and the Activity (Rattus norvegicus [3]) is reported as “Active”. The Activity (NRK-52E [4]) was “Non-Toxic”, the Activity (NRK-52E [5]) was “Active” and the Activity (Rattus norvegicus [6]) was “Active”. The Activity (NRK-52E [7]) was “Dose-dependent effect”, the Activity [8] was “Non-Toxic” and the Activity (NRK-52E [9]) was “Dose-dependent effect”. The Activity (NRK-52E [10]) was “Active”, the Activity (NRK-52E [11]) was “Active” and the Activity (Rattus norvegicus [12]) was “Active”. The Activity (Rattus norvegicus [13]) was “Active” and the Activity [14] was “Non-Toxic”.
